Source: PubChem BioAssay AID809 (SRMLSC, 2007)
The source made the active and inactive calls.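 How the source made its calls: active means EC50 for reversing nicotinamide-shortened yeast lifespan at or below a set limit; inactive means EC50 above that limit.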

System: S. cerevisiae DeaD BB579, nicotinamide rescue growth, OD615 48 h
Experiment: BB579 yeast growth restoration under nicotinamide – S. cerevisiae, yeast lifespan extension project, dose response (AID 809)
Summary of the method: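 System: S. cerevisiae DeaD strain BB579 / Medium: Glucose-containing restrictive synthetic medium (CSMM-D), shifted from galactose / Schedule: 4 h pre-incubation, 48 h exposure at 30 °C / Technique: optical density at 615 nm (absorbance) / Read-out: culture growth as lifespan proxy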

| SMILES | EC50 |
| --- | --- |
| CCOC(=O)c1[nH]nc(C(=O)c2ccc(Br)cc2)c1O | 5.89 µM |
| O=c1c2ccccc2sn1-c1ccccc1 | > 10 µM (inactive) |
| O=C(/C(=C/O)N=Nc1ccc(Cl)cc1)c1ccncc1 | 2.64 µM |
| O=C(c1ccc(F)cc1)C(CN1CCOCC1)c1ccccc1 (stereo not drawn) | 1.12 µM |
| CC1=CN2C(=N)/C(=C/c3ccc([N+](=O)[O-])o3)C(=O)N=C2S1 | 6.69 µM |
| O=C1c2ccccc2-c2onc3c(Oc4ccccc4)cc(O)c1c23 | 6.05 µM |
| Cc1ccc(S(=O)(=O)Nc2ccccc2/C=N/c2nc3ccccc3n2C(C)C)cc1 | > 10 µM (inactive) |
| COc1ccc(O)c(C(=O)c2cc(C#N)c(=O)n(CC3CCCO3)c2)c1 (stereo not drawn) | 8.21 µM |
| CC1(C)CC2c3cccc(C(=O)O)c3C(=O)N2c2c1ccc1ccccc21 (stereo not drawn) | 2.84 µM |
| CCCCn1c(NS(=O)(=O)c2ccc(C)cc2)c(C(=O)OCC)c2nc3ccccc3nc21 | > 10 µM (inactive) |
| CCOC(=O)COc1ccccc1/C=C\[N+](=O)[O-] | 1.79 µM |
| CCCCSc1nc(O)c(C2OC(=O)c3c2ccc(OC)c3OC)c(=O)n1C (stereo not drawn) | 5.79 µM |
| CCOC(=O)c1c(C)oc2c1c(C(c1cccnc1)N1CCCCC1)c(O)c1ccccc12 (stereo not drawn) | > 10 µM (inactive) |
| COc1ccc(/C=N/NC(=O)c2csc(-n3nc(C)cc3C(F)(F)F)n2)cc1 | > 10 µM (inactive) |
| COC(=O)/C(=C/c1cn(C)c2ccccc12)[N+](=O)[O-] | 2.24 µM |
| COC(=O)CCS(=O)(=O)c1nc(-c2ccccc2)cc(C(F)(F)F)n1 | 1.99 µM |
| CCCC(=O)C1C(=O)CC(CC(C)SCC)CC1=O (stereo not drawn) | 2.33 µM |
| C=CCn1c(O)c(C(CC)=NCCN2CCOCC2)c(=O)[nH]c1=O | > 10 µM (inactive) |
| O=S1(=O)C=C(Sc2nnc(-c3ccccc3)o2)c2ccccc21 | 9.27 µM |
| Cn1c(SCC(=O)N2CCCc3ccccc32)nnc1-c1c[nH]c2ccccc12 | > 10 µM (inactive) |
| Cc1ccnc(N=Cc2c(O)ccc3oc4c(c23)CCCC4)c1 | 8.47 µM |
| C/C(=N\NC(=O)c1cccnc1)c1c(O)cc(C)oc1=O | > 10 µM (inactive) |
| Cc1ccc2[nH]c(=O)c(CN(CCO)Cc3nnnn3CCc3ccccc3)cc2c1 | > 10 µM (inactive) |
| CCCCC1C(=O)CC[C@H]2[C@@H]1CC(=O)[C@@H]2C/C=C\CCCC(=O)O (stereo partly drawn) | 8.1 µM |
| O=c1c2c3c(sc2ncn1/N=C/c1ccc([N+](=O)[O-])o1)CCCC3 | > 10 µM (inactive) |
| O=C1/C(=C/c2cccnc2)CCC/C1=C\c1cccnc1 | 7.04 µM |
| O=c1cc(O)c2c(=O)n(-c3ccccc3)c3c(c2o1)CCCCCC3 | > 10 µM (inactive) |

| SMILES | EC50 |
| --- | --- |
| CCCCn1c(=O)c2c(O)cc(=O)oc2c2ccccc21 | 5.94 µM |
| COc1cccc(/C=C2\C(=O)N(c3cccc(C)c3)C(=O)c3ccccc32)c1 | > 10 µM (inactive) |
| COc1ccc(C(=O)C(CN2CCOCC2)c2ccccc2)cc1F (stereo not drawn) | 4.62 µM |
| C[C@]12CC[C@@H]3c4ccc(O)cc4CC[C@H]3[C@@H]1CC[C@@H]2OC(=O)CCC(=O)O | 5.42 µM |
| CCOc1ccc(NCc2nc3ccccc3n2CCOc2ccccc2)cc1 | 3.28 µM |
| O=C1/C(=C\c2cccnc2)CN(Cc2ccccc2)C/C1=C\c1cccnc1 | 9.63 µM |
| CCCCSc1[nH]c(=O)c(C(=O)OCC)cc1C#N | 6.45 µM |
| CC(=O)Oc1c(C(=O)c2nnc(C)o2)c(=O)n(C)c2ccccc12 | > 10 µM (inactive) |
| COc1ccc(OC)c(NC(=S)N2CCN(C/C=C/c3ccccc3)CC2)c1 | > 10 µM (inactive) |
| CC1=NN(c2ccc(C(F)(F)F)cn2)C(=O)C1 | > 10 µM (inactive) |
| CCOC(=O)CSC1=NC(=O)/C(=C/c2ccc(OC)cc2)S1 | 6.43 µM |
| Cc1cccc(OC(=O)n2c(=S)oc3cc(Cl)ccc32)c1 | 5.42 µM |
| Cc1cc2c(c(=O)n1CCc1ccccc1)C(c1ccco1)C(C#N)=C(N)O2 (stereo not drawn) | > 10 µM (inactive) |
| CS(=O)(=O)c1nc(-c2ccco2)cc(C(F)(F)F)n1 | 4.01 µM |
| CCCCn1c(/N=C/c2ccccc2NS(=O)(=O)c2ccc(C)cc2)nc2ccccc21 | 3.53 µM |
| c1ccc(-c2cc(N3CCOCC3)nc3ccccc23)cc1 | > 10 µM (inactive) |
| COc1ccccc1C(=O)Oc1cc(N)n(S(=O)(=O)c2ccc(C)cc2)n1 | > 10 µM (inactive) |
| CCOC(=O)C1CCN(C(c2cc3ccc(C)c(C)c3[nH]c2=O)c2nnnn2C2CCCCC2)CC1 (stereo not drawn) | > 10 µM (inactive) |
| CC1=NN(Cc2ccccc2)C(=O)C1C(c1ccccc1)C(C#N)C#N (stereo not drawn) | > 10 µM (inactive) |
| O=C(NCC1CCCO1)c1c(O)c2ccccc2[nH]c1=O (stereo not drawn) | > 10 µM (inactive) |
| O=C1c2ccccc2C(=O)N1Cc1nc2ccccc2c(=O)n1-c1ccc(Br)cn1 | 1.67 µM |
| CC(=O)C(C(C)=O)c1c(Cl)c(O)c(O)c2c(C(=O)c3ccccc3)coc12 | > 10 µM (inactive) |
| CCCC(=O)Nc1ccc(C(=O)NNC(=S)NC(=O)c2cccs2)cc1 | > 10 µM (inactive) |
| O=C(Nc1nc2ccccc2n1CCN1CCOCC1)c1cn(-c2ccccc2)nc1-c1ccccc1 | > 10 µM (inactive) |
| Cc1ccc(C(=O)C2C(=O)c3ccccc3C2=O)cc1 | 3.68 µM |
| O=C(O)c1ccc(O)c(N2C(=O)Nc3ccccc3N2O)c1 | > 10 µM (inactive) |
